# Out of some 2,100 compounds screened, about 30 (1%) were called active. These entries were drawn from the full list. Values without a mark were called inactive.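 How the source made its calls: active means inhibition above about 20% chosen separately for each screening run (limit read from the data); inactive means the rest.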
# Target: Disintegrin and metalloproteinase domain-containing protein 10 (Homo sapiens) (UniProt O14672)
# Assay: blockers of ADAM10 peptide cleavage – biochemical, QFRET, triplicate, confirmation (AID 743208);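 further: 0% = DMSO wells and 100% = marimastat wells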
# Conditions: EDANS fluorescence, at 6.95 µM, active compounds read high
# Procedure, shortened: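 Assay system: human ADAM10 protease with quenched EDANS/DABCYL DM2 peptide / Input: ADAM10 at 20 nM (2X solution) / Dosing: 6.95 µM single dose / Incubation: compound-enzyme preincubation 30 min, then 3 h substrate reaction, both 25 °C / Technique: FRET fluorescence, ex 359 nm, em 460 nm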
# Disintegrin and metalloproteinase domain-containing protein 10 (Homo sapiens), sequence (O14672 214-748 limits assumed): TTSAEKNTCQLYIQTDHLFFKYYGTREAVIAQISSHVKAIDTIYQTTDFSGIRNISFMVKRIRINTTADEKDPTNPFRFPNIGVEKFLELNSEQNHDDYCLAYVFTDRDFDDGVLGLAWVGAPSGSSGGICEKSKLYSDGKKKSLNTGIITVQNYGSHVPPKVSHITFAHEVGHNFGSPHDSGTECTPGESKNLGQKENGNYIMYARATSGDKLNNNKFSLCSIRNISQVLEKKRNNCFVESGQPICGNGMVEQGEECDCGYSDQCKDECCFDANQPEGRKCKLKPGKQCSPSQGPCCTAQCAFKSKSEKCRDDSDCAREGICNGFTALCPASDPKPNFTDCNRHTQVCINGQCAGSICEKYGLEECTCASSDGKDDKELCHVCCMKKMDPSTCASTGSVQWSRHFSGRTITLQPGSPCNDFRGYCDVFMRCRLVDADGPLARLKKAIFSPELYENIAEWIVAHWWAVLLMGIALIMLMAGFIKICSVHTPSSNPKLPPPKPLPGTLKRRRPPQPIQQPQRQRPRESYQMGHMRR
row,Compound,inhibition [%]
1,CC1(C)C=Cc2c(ccc3c2OC[C@@H](c2ccc(O)cc2O)C3)O1,9.96
2,CCOc1cc(/C=N/NC(=O)c2cc(-c3ccccc3)nc3ccccc23)ccc1O,9.93
3,C=C(C)COc1ccc(-c2n[nH]c(C)c2-c2ccccc2)c(O)c1,5.81
4,Cc1cccc(CCNS(=O)(=O)c2ccc(S(=O)(=O)NC3CCCC3)cc2)c1,0.65
5,Cc1ccccc1-n1c(SCC(=O)Nc2cccc3ccccc23)nc(O)cc1=O,-0.12
6,COc1ccccc1CC1(C)C(=O)Nc2ccc(OC(F)(F)F)cc21 (configuration not stated),0.74
7,O=C(OCc1ccc(-c2ccccc2)cc1)c1cccc(O)c1,12.8
8,O=S(=O)(c1cccc(S(=O)(=O)N2CCC(n3nnc4ccccc43)CC2)c1)N1CCCCC1,0.35
9,COc1cccc(NC(=O)CN2CCN(c3nc(-c4cccc(OC)c4)cs3)CC2)c1,8.73
10,C=CCC[C@@H](Cc1ccc(F)cc1)C(=O)O[C@H](CNC(=O)[C@H](CC=C)CC(=O)N(CCO)Cc1ccccc1)c1ccccc1,11.4
11,COc1cccc(NC(=O)C2C(c3ccccc3)C2(Cl)Cl)c1 (configuration not stated),5.98
12,CCOc1cc(NC(=O)c2ccccc2C(=O)O)c(OCC)cc1NC(=O)c1ccccc1F,3.74
13,O=C(Cc1ccc(Cl)c(Cl)c1)Nc1ccc(SC(F)F)cc1,7.73
14,COc1cccc(CC2(CO)CCCN(Cc3ccc(OC(F)F)cc3)C2)c1 (configuration not stated),-1.93
15,Cc1cc(O)ccc1-c1cc(C(=O)NCc2cc(C(F)(F)F)cc(C(F)(F)F)c2)[nH]n1,1.37
16,Cn1nc(C(F)(F)F)c(C(=O)Nc2cccc(C(F)(F)F)c2)c1SCc1ccc(Cl)cc1,7.28
17,CCC(C)(C)c1ccc(Oc2ccc(NC(=O)COC(=O)C3=COCCO3)cc2)cc1,9.01
18,Cc1[nH]c2ccccc2c1C(=O)COC(=O)c1c(-c2ccccc2)noc1C,3.43
19,Cn1c(CNc2nc(-c3ccccc3)cs2)nnc1SCC(=O)c1ccccc1,0.21
20,COc1cc(/C=N/n2c(C)n[nH]c2=S)ccc1OCc1ccccc1,-0.86
21,COc1ccc(C(CCN(Cc2ccc(OC)c(OC)c2)C(=O)CCl)c2ccccc2)cc1 (configuration not stated),2.71
22,O=S(=O)(c1ccccc1)N(Cc1cccc(F)c1)c1ccccc1,3.92
23,Cc1ccc(N(NC(=O)C(C)(C)O)C(=O)c2ccccc2)cc1C,0.68
24,Cc1ccc(C)c(NC(=S)NNC(=O)c2csc(C)c2)c1,3.38
25,Cc1ccc(/C=N/NC(=O)CSc2nc3ccccc3o2)cc1,0.27
26,COc1ccc(OCCCn2cccc2/C=C2/C(=N)N3OC(C)=CC3=NC2=O)cc1,1.45

row,Compound,inhibition [%]
1,COc1ccc(C(=O)NN2C(=O)C3C(c4ccccc4)C=CC(c4ccccc4)C3C2=O)cc1 (configuration not stated),6.22
2,COc1ccc(S(=O)(=O)N2CCN(C(C)C(=O)Nc3ccc(C(C)C)cc3)CC2)cc1 (configuration not stated),4.39
3,COc1ccc(C2CC(c3ccccc3)=NN2C(=O)COC(=O)COc2ccccc2)cc1 (configuration not stated),8.14
4,O=C(CSCc1ccc(Br)cc1)Nc1ccc(S(=O)(=O)N2CCCCCC2)cc1,7.76
5,Cc1cnc(C(=O)OCc2c(C)cc(C(C)(C)C)cc2C)cn1,0.57
6,Cc1cc(Nc2ccccc2)n(C(=O)c2ccc(N)cc2)n1,2.25
7,CCCCCc1c(-c2ccc(OC)c(OC)c2)ncn1CCc1ccccc1OC,5.03
8,O=C(CC1SC(=Nc2ccccc2)N(Cc2ccccn2)C1=O)Nc1cccc(Cl)c1 (configuration not stated),7.51
9,CC(C)(C)c1ccc(S(=O)(=O)NCC2CCN(C(=O)C(=O)c3cc4ccccc4o3)CC2)cc1,6.76
10,CCCC(=O)n1nc(NCc2ccc(OC)cc2)nc1NCc1ccc(OC)cc1,9.12
11,O=C1[C@H]2[C@@H](c3ccc(F)cc3)N3C(=O)N(c4ccc(C(F)(F)F)cc4)C(=O)[C@@]3(Cc3ccccc3)[C@H]2C(=O)N1C1CCCCC1,8.51
12,CN(C)S(=O)(=O)c1cccc(NC(=O)COC(=O)C2(c3ccccc3F)CCCC2)c1,2.23
13,O=C(NC(Cc1c[nH]c2ccccc12)C(=O)N/N=C/c1ccc(Br)cc1)c1cccs1 (configuration not stated),9.54
14,S=c1[nH]cc(-c2ccc(Cl)cc2)n1-c1ccccc1,1.28
15,COC(=O)[C@@]12C[C@@H](CC(=O)NCCCCc3ccccc3)C(=O)N(CCc3ccc(OC)c(OC)c3)C1=CCC(C)(C)C2,5.78
16,O=C(COC(=O)CCCSc1nc2ccccc2[nH]1)Nc1ccc(Oc2ccccc2)cc1,10.7
17,COc1ccc([C@@H]2[C@@H]3C(=O)N(C(C)(C)C)C(=O)[C@@H]3[C@]3(Cc4ccccc4)C(=O)N(c4cccc(Br)c4)C(=O)N23)cc1,5.88
18,CC1(Cc2cccc(C#N)c2)C(=O)Nc2ccc(-c3cccc(C(F)(F)F)c3)cc21 (configuration not stated),10.6
19,Cc1ccc(NC(=O)c2nc[nH]c2C(=O)N[C@@H](CCCCNC(=O)OC(C)(C)C)C(=O)OC(C)(C)C)cc1,11.2
20,O=Cc1cn(CCOc2ccc(F)cc2)c2ccccc12,2.15
21,CCOc1ccc(Nc2oc(Cc3ccccc3)nc2C#N)cc1,1.49
22,N/C(Cc1ccc([N+](=O)[O-])cc1)=N\OC(=O)COc1ccc2ccccc2c1,3.81
23,CC(C)(C)OC(=O)N1CCC(NC(=O)c2[nH]cnc2C(=O)N[C@@H](Cc2ccccc2)C(=O)OCc2ccccc2)CC1,9.68
24,Cc1cc(C)cc(NS(=O)(=O)c2ccc(Oc3ncc(C(F)(F)F)cc3Cl)cc2)c1,10.8
25,Cc1ccc(S(=O)(=O)N2CCN(C(=O)COC(=O)c3c(C)cc(C)cc3C)CC2)c(C)c1,5.29
26,Cc1ccc(S(=O)(=O)N(CC(=O)Nc2cccnc2)c2ccc(Br)cc2)cc1,2.78
